Screening results: PubChem BioAssay, Johns Hopkins Ion Channel Center
Rows were chosen to be rich in hits. Some 3.7% of all compounds tested hit in one or more screens of this group.
KCNQ1 block = inhibitors of human KCNQ1 channel, primary screen, cell-based, thallium flux, high-throughput. Potassium voltage-gated channel subfamily KQT member 1 (Homo sapiens), P51787. CHO-K1 KCNQ1, FluxOR thallium flux fluorescence; hits give high values. B-score at 10 µM. 1.3% of 310,000 active;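 active means compounds whose thallium flux B-score, printed positive for inhibition, exceeds three library SD while starting fluorescence stays within three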;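 further: channel opened by potassium depolarization with thallium stimulus after 20 min compound exposure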
KCNK9 block = KCNK9 potassium channel inhibitors, primary screen, HEK293 cells, thallium flux; Potassium channel subfamily K member 9 (Homo sapiens), Q9NPC2; FluxOR thallium flux fluorescence; hits give low values; B-score at 10 µM; 1.2% of 310,000 active;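 active means ratio B-score over 3 SD below the library mean, with starting fluorescence within 5 SD of its mean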;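 further: negative B-score means less thallium flux so channel inhibition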
Target sequence (Q9NPC2 whole entry, looked up): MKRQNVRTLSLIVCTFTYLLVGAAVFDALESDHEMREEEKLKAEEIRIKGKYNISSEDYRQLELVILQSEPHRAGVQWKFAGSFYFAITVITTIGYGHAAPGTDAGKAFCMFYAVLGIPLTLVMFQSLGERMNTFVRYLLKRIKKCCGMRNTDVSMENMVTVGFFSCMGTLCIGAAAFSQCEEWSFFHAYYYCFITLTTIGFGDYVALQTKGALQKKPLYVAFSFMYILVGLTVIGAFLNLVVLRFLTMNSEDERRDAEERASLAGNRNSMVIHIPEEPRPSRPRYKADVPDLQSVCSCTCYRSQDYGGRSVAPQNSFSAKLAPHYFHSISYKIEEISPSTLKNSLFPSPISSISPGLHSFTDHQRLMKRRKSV
KCNK3 inh = human KCNK3 channel inhibitors, primary screen, CHO cells, FluxOR thallium flux, B-score. Potassium channel subfamily K member 3 (Homo sapiens), O14649. FluxOR fluorescence; hits give low values. B-score at 10 µM. 0.84% of 340,000 active;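 active means B-score under library mean minus 4 SD, starting fluorescence ratio at most library mean plus 5 SD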;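 further: more negative B-score means stronger inhibition of thallium flux through KCNK3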
Kir21 block = inhibitors of mouse Kir2.1 inward-rectifier potassium channel. Inward rectifier potassium channel 2 (Mus musculus), P35561. HEK293-Kir2.1, FluxOR thallium flux fluorescence; hits give low values. B-score at 10 µM. 0.85% of 310,000 active;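 active means fluorescence ratio B-score at or below minus 3 SD of library scores, with starting-brightness B-score within 2 SD, cut at about -4.2 in these data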;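 further: channel flux triggered by added potassium and thallium sulfate stimulus; B-score of peak minus minimum fluorescence over baseline after thallium stimulus; more negative B-score means stronger Kir2.1 block with less thallium influx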
hERG protect = hERG rescue from dofetilide block, primary screen, cell-based, CHO-hERG, FluxOR thallium flux, dofetilide IC70. Voltage-gated inwardly rectifying potassium channel KCNH2 (Homo sapiens), Q12809. dofetilide IC70 present. activation (rescue from dofetilide block), less the hit threshold, % at 10 µM. 0.51% of 310,000 active;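 active means activation above the mean of controls blocked by dofetilide plus 5 SD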;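 further: thallium influx through hERG after potassium depolarization seen as dye fluorescence rise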
KCNQ1 pot = potentiators or activators of KCNQ1 channel, primary screen, cell-based, thallium flux, high-throughput. CHO-K1 KCNQ1, thallium flux FluxOR fluorescence; hits give high values. B-score at 10 µM. Potassium voltage-gated channel subfamily KQT member 1 (Homo sapiens), P51787. 0.35% of 310,000 active;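 active means fluorescence ratio B-score, a plate-corrected score, at least three library SD, with initial intensity B-score within 5 SD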
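Assay system: CHO-K1 cells stably expressing KCNQ1. Medium: assay buffer for compound exposure, DMSO matched across wells. Timing: 37 °C overnight plating, 90-min dark dye load, 20-min compound pretreatment. Signal: kinetic FluxOR fluorescence, 10 s baseline plus 110 s post-stimulus.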
KCNK9 block conf = KCNK9 potassium channel inhibitors, confirmation, HEK293 cells, thallium flux, duplicate. shares compounds with KCNK9 block. AID 492992, 2010. FluxOR thallium flux fluorescence. inhibition, % at 10 µM. 43% of 4,900 active;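 active means thallium signal inhibited by more than 5 SD of the compound-free buffer control wells, on both duplicate plates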
Kir2-1 spec = mouse Kir2.1 channel inhibition, confirmation, selectivity assay for KCNK9 modulator project, cell-based, HEK293, thallium flux. shares compounds with KCNK9 block. Kir2.1 cells, FluxOR thallium flux fluorescence. inhibition, % at 10 µM. 4% of 4,900 active;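 active means thallium signal drop more than 5 SD beyond the mean of the no-compound control wells, seen in both duplicate plates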;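 further: signal is fluorescence rise after thallium addition divided by baseline fluorescence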
HEK293 Tl ctr = thallium flux in non-induced HEK293 cells, confirmation, counter-screen for KCNK9 inhibitor project, cell-based, second counter screen, non-induced KCNK9-HEK293 | shares compounds with KCNK9 block | FluxOR thallium flux | inhibition, % at 10 µM | 40% of 4,900 active | AID 492997, 2010;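 active means thallium signal drop beyond 5 SD of the untreated control mean, on both duplicate plates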
Numbers stand for hits; n = inactive; x = no result shown.

SMILES | KCNQ1 block | KCNK9 block | KCNK3 inh | Kir21 block | hERG protect | KCNQ1 pot | KCNK9 block conf | Kir2-1 spec | HEK293 Tl ctr
O=C(c1cc(COc2cccc3cnccc23)on1)N1CCC(c2ccccc2Cl)C1 (configuration not stated) | n | n | n | n | n | n | x | x | x
Cc1onc(-c2ccccc2Cl)c1C(=O)N(C)C1CCCCC1 | n | n | n | n | n | n | x | x | x
CCCCCCCCCCn1c2c(c(=N)c3c1CCC3)CCC2 | 6 | -18 | n | -8.6 | 58 | n | 63% | 86% | 26%
O=C(NC12CC3CC(CC(C3)C1)C2)c1ccc(-c2ccccc2Cl)o1 | n | n | n | n | n | n | n | n | n
Cc1cc(C)c(-n2nnnc2SC(C)C)c(C)c1 | n | -11 | n | n | n | n | 54% | n | 42%
COc1cc2nc(Nc3ccc(C)c(Cl)c3)nc(N)c2cc1OC | n | -16 | n | n | n | n | n | n | n
CCOC(=O)c1cc(-c2ccc(OC)cc2F)nc2c1c(C)nn2CCC#N | 6 | -11 | n | n | n | n | 54% | n | 34%
Cc1ccc2c(c1)N(C(=O)CCC(=O)N1CCN(c3cccc(C)c3C)CC1)CCO2 | n | n | n | n | n | n | n | n | n
CCn1c2ccccc2c2cc(NC(=O)c3cccc(OC)c3)ccc21 | n | -12 | n | n | n | n | 43% | n | 36%
Nc1ccc(C23CC4CC(CC(CO)(C4)C2)C3)cc1 | n | n | n | n | n | n | x | x | x
O=C(CCn1cccc(C(F)(F)F)c1=O)Nc1cccc(C(F)(F)F)c1 | n | n | n | n | n | n | x | x | x
O=C(c1ccccc1SCc1ccc(F)cc1)N1CCOCC1 | n | n | n | n | n | n | x | x | x
CCCCOC1CC(c2ccc(OCc3ccc(OC)cc3)c(OC)c2)N(C)O1 (configuration not stated) | n | n | n | n | n | n | n | n | n
COc1ccc(/C=N/N(c2ccccc2)c2ccccc2)cc1O | 8 | n | n | n | n | n | n | n | n
Oc1ccc(Br)cc1CNc1cccc2cccnc12 | n | -12.8 | n | n | n | n | 52.5% | n | 40.0%
COc1ccccc1CC(=O)c1ccc(OCc2ccccc2)cc1 | n | n | n | n | n | n | n | n | n
Cc1cccc2c(N=Nc3ccc(S(=O)(=O)Nc4ccc(Cl)cc4)cc3[N+](=O)[O-])c(O)[nH]c12 | n | n | n | n | n | n | x | x | x
Cc1ccc(S(=O)(=O)N2CCC(=O)N(C(CO)Cc3ccccc3)CC2)cc1 (configuration not stated) | n | n | n | n | n | n | x | x | x
CCN(CC(=O)NC(=O)NCc1ccccc1)Cc1ccccc1 | n | n | n | n | n | n | n | n | 26%
Cc1ccccc1Cn1nc(C)c(NC(=O)c2noc3c2CCc2ccccc2-3)c1C | n | n | n | n | n | n | n | n | n
COc1cccc(S(=O)(=O)N2CCN(Cc3ccc4c(c3)OCO4)CC2)c1 | n | n | n | n | n | n | n | n | n
O=C(Cn1c(=O)oc2ccccc21)Nc1ccc(Br)cc1 | n | n | n | n | n | n | x | x | x
CCOC(=O)C1=C(CSc2nc(-c3ccccc3)ccc2C#N)OC(N)=C(C#N)C1c1cccnc1 (configuration not stated) | n | -18 | -17 | n | n | n | 68% | n | 40%
CC(=O)NC(=S)Nc1ccc(N2CCOCC2)c(S(=O)(=O)Nc2cc(Cl)ccc2Cl)c1 | n | -15 | n | n | n | n | 66% | n | 27%
COc1cc(-c2nc3cc(C)ccn3c2NC2CCCCC2)ccc1-c1ccc(C(C)=O)cc1 | n | -9.3 | n | n | n | n | 48% | n | n
SMILES | KCNQ1 block | KCNK9 block | KCNK3 inh | Kir21 block | hERG protect | KCNQ1 pot | KCNK9 block conf | Kir2-1 spec | HEK293 Tl ctr
O=C(Nc1cccnc1)c1cn(-c2ccccc2)nc1-c1cccs1 | n | n | n | n | n | n | x | x | x
COc1ccc(C(=O)OC(C(=O)c2ccc(C)cc2)c2ccccc2)cc1 (configuration not stated) | n | -15 | n | n | n | n | 65% | n | 32%
COc1ccc(C(=O)C2CCCN(C(=O)c3cccc(Cn4cccn4)c3)C2)cc1F (configuration not stated) | n | n | n | n | n | n | n | n | n
Cc1ccc(Cl)cc1N1CCN(S(=O)(=O)c2cccc(S(=O)(=O)N3CCCC3)c2)CC1 | n | -10 | -11 | n | n | n | 49% | n | 32%
COc1cc(C2SCC(=O)N2c2nnc(C34CC5CC(CC(C5)C3)C4)s2)cc(OC)c1OC (configuration not stated) | n | n | n | n | n | n | n | n | n
CCOC(=O)Cc1nn(Cc2ccc(Cl)cc2)c(=O)c2ccccc12 | n | n | n | n | n | n | x | x | x
N#Cc1ccc(C23OCCN2CCn2c3c3ccccc3[n+]2[O-])cc1 (configuration not stated) | x | x | n | x | x | x | x | x | x
CC(C)(C)S(=O)(=O)N1C[C@H]2CC/C=C\C/C(c3ccccc3)=C\2[C@@H]1CCO | x | x | n | x | x | x | x | x | x
COc1cc(C(CCN2CCN(c3ccccc3)CC2)c2c(OC)cc(OC)c3c(C)cc(=O)oc23)cc(OC)c1OC (configuration not stated) | n | n | n | n | n | n | n | n | n
COc1ccc2oc(C(=O)N(C)CCOc3ccc(Cl)cc3)c(C)c2c1 | n | n | n | n | n | n | n | n | n
CCN(CC)c1ccc(/C=N/N2CCN(Cc3ccccc3)CC2)c(O)c1 | n | n | n | n | n | n | n | n | n
N#CC1=C(S)N(c2ccccc2)C(c2ccc(-c3ccc(Cl)c(Cl)c3)o2)NC1=O (configuration not stated) | n | n | n | -6.2 | n | n | n | n | n
COCCNC(=O)CN(C(=O)Cn1nnc2ccccc21)c1ccc(C)cc1 | n | n | n | n | n | n | x | x | x
CCOC(=O)c1c(-c2cccc([N+](=O)[O-])c2)csc1NC(=O)C1CC1 | n | -8.3 | n | n | n | n | 24% | n | 24%
Cc1ccc(C(c2nnnn2C2CCCC2)N2c3ccccc3CC2C)cc1 (configuration not stated) | 7 | -11 | n | n | n | n | 70% | n | 50%
COc1cccc(CC2(CO)CCCN(Cc3ccc(C)s3)C2)c1 (configuration not stated) | n | n | n | n | n | n | x | x | x
